Screening results from PubChem.
KCNQ1 act – potentiates or activates the human KCNQ1 potassium channel; P51787; CHO-K1 KCNQ1, thallium flux FluxOR fluorescence; stronger effect = higher value; B-score at 10 µM; 310,000 compounds, 0.35% hits; AID 2648;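 active = fluorescence ratio B-score, a plate-corrected score, at least three library SD, with initial intensity B-score within 5 SD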
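Doses: Single concentration per compound, DMSO matched to controls | Test system: KCNQ1-transfected CHO-K1 cells | Timing: 90 min dye loading and 20 min compound exposure, both at room temperature | Measured by: Kinetic FluxOR thallium fluorescence, 10-s 1-Hz baseline, 110-s post-stimulus read | Medium: Assay buffer with matched DMSO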
AI-2 QS mod – modulates the Vibrio harveyi AI-2 quorum sensing system | Vibrio harveyi JMH597 AI-2 luminescence/OD600 ratio, 9 h; stronger effect = lower value; strain lacks LuxN and CqsS sensors; 0 = neutral-control median | activity change, % at 7.5 µM | 300,000 compounds, 0.4% hits; in the data active = activity change below about -75%, passing the limit was not always enough;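 note: luminescence divided by OD600 gain over 9 h not by final OD600 alone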
KCNQ1 block – inhibitors of human KCNQ1 potassium channel. P51787. B-score at 10 µM. CHO-K1 KCNQ1, FluxOR thallium flux fluorescence; stronger effect = higher value. 310,000 compounds, 1.3% hits. AID 2642;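 active = compounds whose thallium flux B-score, printed positive for inhibition, exceeds three library SD while starting fluorescence stays within three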;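 note: channel opened by potassium depolarization with thallium stimulus after 20 min compound exposure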
Cl transport mod – modulators of human KCC2 chloride dependent transport | Q9H2X9 | KCC2 cells, thallium flux FluoZin-2 fluorescence | B-score of Tl+ flux slope (higher = more flux/activation; lower = inhibition) at 10 µM | 190,000 compounds, 2.2% hits | AID 1456;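 active = thallium flux slope and its plate-corrected score both differing from the plate sample mean at a set confidence after two filtering rounds, in either direction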;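 note: slope of fluorescence scaled to starting intensity during 10 to 20 s after thallium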
Mot1-301 SUMO – inhibitors of SUMOylation pathway: yeast Mot1-301 growth rescue; AID 2716; growth rescue, % at 18.8 µM; S. cerevisiae Mot1-301 growth rescue, ATP luminescence, 38.5C; percent above DMSO median, 100 means doubled; 320,000 compounds, 1% hits;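 active = every valid replicate shows activation above 250% relative to neutral control wells; inactive = the rest, any valid replicate at or below 250%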;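 note: OY570 slx delta 5 strain wells were the positive control but not used for scaling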
hERG rescue – compounds protecting human hERG from proarrhythmic drug block. CHO-hERG, FluxOR thallium flux, dofetilide IC70 present. activation (rescue from dofetilide block), less the hit threshold, % at 10 µM. 310,000 compounds, 0.51% hits. AID 1511;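 active = activation above the mean of controls blocked by dofetilide plus 5 SD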;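 note: thallium influx through hERG after potassium depolarization seen as dye fluorescence rise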
Target sequence (Q12809 whole entry, looked up): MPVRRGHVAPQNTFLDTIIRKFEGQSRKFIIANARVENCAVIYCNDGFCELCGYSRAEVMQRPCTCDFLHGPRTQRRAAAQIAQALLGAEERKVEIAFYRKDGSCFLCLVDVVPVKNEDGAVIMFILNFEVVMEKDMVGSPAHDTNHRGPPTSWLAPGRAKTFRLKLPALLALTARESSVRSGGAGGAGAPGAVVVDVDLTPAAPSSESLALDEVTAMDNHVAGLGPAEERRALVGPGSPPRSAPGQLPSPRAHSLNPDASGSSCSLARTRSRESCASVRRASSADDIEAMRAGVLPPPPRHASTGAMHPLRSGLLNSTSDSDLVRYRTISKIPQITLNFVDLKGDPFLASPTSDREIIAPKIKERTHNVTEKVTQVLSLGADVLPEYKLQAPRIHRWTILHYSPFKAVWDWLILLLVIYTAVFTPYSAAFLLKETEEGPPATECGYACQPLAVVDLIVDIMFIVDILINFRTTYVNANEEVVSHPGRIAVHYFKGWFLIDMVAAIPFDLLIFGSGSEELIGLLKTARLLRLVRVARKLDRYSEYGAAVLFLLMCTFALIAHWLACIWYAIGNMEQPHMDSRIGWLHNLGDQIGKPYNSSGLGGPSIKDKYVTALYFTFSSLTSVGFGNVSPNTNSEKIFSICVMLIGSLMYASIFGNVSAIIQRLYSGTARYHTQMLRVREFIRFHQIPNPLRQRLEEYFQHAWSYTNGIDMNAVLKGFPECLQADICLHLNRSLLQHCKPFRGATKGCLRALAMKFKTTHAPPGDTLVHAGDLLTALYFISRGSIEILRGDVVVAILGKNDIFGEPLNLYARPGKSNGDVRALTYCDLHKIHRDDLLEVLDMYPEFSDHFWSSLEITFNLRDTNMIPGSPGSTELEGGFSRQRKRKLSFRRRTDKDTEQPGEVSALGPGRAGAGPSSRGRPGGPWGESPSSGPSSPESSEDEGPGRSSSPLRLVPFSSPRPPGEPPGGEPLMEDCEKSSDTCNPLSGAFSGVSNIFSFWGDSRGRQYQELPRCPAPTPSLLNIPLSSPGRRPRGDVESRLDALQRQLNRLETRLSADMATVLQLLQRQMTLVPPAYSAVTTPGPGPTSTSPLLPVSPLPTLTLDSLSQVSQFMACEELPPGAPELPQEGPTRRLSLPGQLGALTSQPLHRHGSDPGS
Yeast Mot1 SUMO – SUMO pathway inhibitors in yeast Mot1-301 growth. shares compounds with Mot1-301 SUMO. S. cerevisiae Mot1-301 galactose growth, ATP luminescence, 24 h; -100 = growth of slx-deleted rescue strain. growth activity, percent, % at 42 µM. 2,300 tested, under 10 active. AID 493004;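 active = Signal drops as the depositor expects, and the fitted half-maximal dose is no more than ten times the top valid tested dose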;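 note: more negative values mean stronger growth rescue toward the control strain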
* marks the source's active call; other numbers are inactive results; i = inactive; · = not tested or not shown; + = active, no number. An excerpt weighted towards active compounds, which were near 4.2% of everything screened.

SMILES	KCNQ1 act	AI-2 QS mod	KCNQ1 block	Cl transport mod	Mot1-301 SUMO	hERG rescue	Yeast Mot1 SUMO
COC(=O)c1cc(S(=O)(=O)N(C)C2CCCCC2)c[nH]1	i	·	i	·	6	-12	·
O=C(Nc1ccc2c(c1)CCCN2C(=O)c1cccs1)c1cccc(F)c1	i	46	i	·	566*	-10	-1
CCCCCN(C(=O)CCC(=O)OCC(=O)N1CCCC(C)C1)c1c(N)n(CCCC)c(=O)[nH]c1=O (stereo not given)	i	18	i	·	-9	-12	·
CC(=O)c1ccc2noc(-c3ccc(F)cc3)c2c1	i	2	i	-0.84	+	-4	-1
COc1ccc(S(=O)(=O)N2CCc3cc4c(cc3C2C)OCCCO4)cc1 (stereo not given)	i	-5	i	·	600*	-5	-1
CC(=O)c1sc(NC(=O)c2cccc(C)c2)nc1C	i	0	i	-0.64	255	-15	·
Cc1ccc2cccc(NC(=S)NC(=O)c3ccn(C)n3)c2n1	i	30	i	·	1	-6	·
COc1cccc(NC(=S)NC(=O)c2cncc(Br)c2)c1	i	-3	i	·	983*	-7	-1
CN1C(=O)c2cccc3c(Cl)ccc(c23)C1=O	i	2	i	·	610*	-9	1
O=C(c1ccco1)N1CCN(C2CC(=O)N(c3ccc(F)c(Cl)c3)C2=O)CC1 (stereo not given)	i	15	i	·	551*	-5	-1
COc1ccccc1-c1noc2ncnc(Nc3cccc(C)c3C)c12	i	17	i	·	7	-8	·
Cc1cccc(C)c1NC(=O)Cn1nc(C)n2cccc2c1=O	i	-8	i	·	-2	-8	·
Cc1ccc(NC(=S)N/N=C/c2ccc(OCCC(C)C)cc2)c(C)c1	i	9	i	2.1	221	-12	·
O=C(COc1ccccc1Cl)NCCC1=CCCCC1	i	17	i	-1.1	-10	-11	·
COc1ccc(-c2nnc(-c3cc4c(ccc5ccccc54)oc3=O)o2)cc1	i	26	i	-0.48	574*	-16	0
CCc1cc(=O)oc2cc3occ(-c4ccc(OC)c(F)c4)c3cc12	i	14	i	-0.011	-5	1	·
CSc1ccccc1-n1nnnc1SCC(=O)Nc1ccccc1C	i	16	i	·	506*	-16	0
O=c1nc2ccc(Cl)cn2c2ccc(S(=O)(=O)N3CCOCC3)cc12	i	21	i	·	577*	-2	0
CC(=O)Nc1cc2nn(-c3ccccc3)nc2cc1Cl	i	9	i	-1.5	553*	-8	0
CCOC(=O)c1nn(-c2ccc(Cl)cc2)c(=O)c(C#N)c1C	i	2	i	·	-10	-5	·
COc1cc(/C=C(\C#N)C(=O)Nc2ccc(C(=O)O)cc2)ccc1OC(=O)c1cccc(F)c1	i	22	i	·	827*	-6	1
COc1ccc(NC(=O)Cn2nnc(C(=O)Nc3ccc(F)c(Cl)c3)c2N)cc1	i	20	i	·	477*	-4	0
O=C(O)COc1ccc(Br)cc1/C=N\Nc1ccccn1	i	20	i	·	425*	-6	1
O=c1[nH][nH]c(C(F)(F)F)c1C=NCc1cccs1	i	19	i	-0.7	+	0	0
COCc1[nH][nH]c(=O)c1C=Nc1ccc(OC(F)(F)F)cc1	i	2	i	-1.7	801*	3	0
SMILES	KCNQ1 act	AI-2 QS mod	KCNQ1 block	Cl transport mod	Mot1-301 SUMO	hERG rescue	Yeast Mot1 SUMO
COC/C=C/C1=CC2=CC(=O)C(C)(OC(=O)c3cnc4ccccc4n3)C(=O)C2=CN1CCOC (stereo not given)	i	33	i	·	519*	-4	0
CSc1nc2nc(C)c(C/C=C/c3ccccc3)c(=O)n2[nH]1	i	43	i	-0.22	-6	-7	·
CC1(C)CCC(=O)N2CC[C@H]3C[C@H](OC(=O)Nc4ccc(Br)cc4)C[C@@H]1[C@H]32	i	-8	i	·	805*	-5	0
c1coc(C2OCC3(CO2)COC(c2ccco2)OC3)c1 (stereo not given)	i	-9	i	0.023	523*	-10	-1
Cc1nc(NC(=O)CSc2nc(N)cc(N)n2)sc1C	i	17	i	·	661*	0	0
Cc1ccc(C(C[N+](=O)[O-])c2c(C)[nH]n(-c3ccccc3)c2=O)cc1 (stereo not given)	i	30	i	0.65	401*	-13	-2
C/C(=N/OCO/N=C(\C)c1ccccc1)c1ccccc1	i	20	i	0.0068	640*	-6	0
CC(C)CC(c1nnnn1Cc1ccc2c(c1)OCO2)N1CCC(C(N)=O)CC1 (stereo not given)	i	2	i	·	-3	-2	·
O=S(=O)([N-]c1nc2ccccc2nc1-[n+]1ccccc1)c1ccccc1	i	1	i	1.5	-4	-3	·
O=C(NNS(=O)(=O)c1ccc(Cl)cc1)NC1CCCCC1	i	3	i	·	3	-4	·
O=C1CC(c2c[nH]c3ccccc23)C(=O)N1c1ccccc1 (stereo not given)	i	8	i	0.61	709*	-9	0
COc1ccc2c(c1)OC[C@H]1[C@H]2N2C(=O)c3ccccc3NC(=O)[C@@]2(C)[C@H]1c1ccccc1	·	·	·	·	640*	·	2
CCC(=O)N1CCc2cc(S(=O)(=O)CCC(=O)Nc3cccc(C)n3)ccc21	i	3	i	0.0081	+	-3	1
COc1ccc2[nH]c3c(NCc4ccco4)ncnc3c2c1	i	15	i	-0.55	-16	-13	·
O=C(CC1OC(=O)c2ccccc21)Nc1cc(Cl)ccc1N1CCCC1 (stereo not given)	i	18	i	·	-17	-9	·
O=c1cc(C(F)(F)F)c2sc(N3CCCCC3)nc2[nH]1	i	-8	i	1.1	429*	-6	0
CCCCc1nnc(NC(=O)CSc2nc(O)c(-c3ccccc3)c(=O)[nH]2)s1	i	38	i	0.74	631*	-5	1
CCOc1ccc(NC(=O)CN(C)C(=O)/C=C/c2ccco2)cc1OCC	·	·	·	·	-16	·	·
Cc1cc(C)c2c(=O)[nH]c(SCC(=O)c3ccc(F)c(C)c3)nc2n1	i	3	i	0.006	22	-12	·
CSc1nc(-c2ccccc2)nc(NC(=O)c2ccccc2)c1C(C)=O	i	14	i	-0.65	-14	-12	·
